The results in this text go back to ChEMBL document CHEMBL1134221, “RPR203494 a pyrimidine analogue of the p38 inhibitor RPR200765A with an improved in vitro potency” (Bioorg Med Chem Lett, 2001).

Series [1] in a line: Oral bioavailability in rat. Particulars: in vivo. It is filed as ADME, organism-based. In outline: (§1)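 Rat pharmacokinetics with the compound given alone: an iv arm at 1 mg/kg and an oral arm at 5 mg/kg. Plasma profiles give Cmax, Tmax, AUC, terminal half-life, total clearance and Vdss. Absolute oral bioavailability is derived by comparing the oral and iv exposures.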
The nature of series [2]: Inhibitory concentration against lipopolysaccharide induced TNF-alpha release on human monocytes. Format: functional. The gist of the method:
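Adherent human monocytes (100,000 cells/well) are stimulated with LPS (10 ng/mL) for 18 h, with or without compound. Each experiment is run in quadruplicate. TNF-α is measured by sandwich ELISA, and EC50 is calculated for each compound.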

Series [3] can be described thus: Stability (%) in rat liver microsomes. It is filed as ADME. As to conditions: read-out: % turnover.
Series [4] in a line: Inhibitory activity against lipopolysaccharide induced TNF-alpha release on human monocytes at a concentration of 300 nM. It is filed as functional.
For series [5], the target named is T1, MAP kinase p38 (Mus musculus, UniProt P47811+O08911+Q9WUI1+Q9Z1B7). Kind of series: Inhibition of murine Mitogen-activated protein kinase p38. It is filed as protein assay. In outline:
(§2)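 Mouse p38 enzyme at 40 ng/well, run 1 h at room temperature. ATF-2 substrate is coated onto plates. Buffer is 25 mM Hepes pH 7.7 with 25 mM MgCl2, 2 mM dithiothreitol, 1 mM sodium orthovanadate and ATP. Phospho-ATF-2 is detected with phospho-specific primary antibodies. IC50 is given as mean±SEM of repeat experiments (n=3).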

Series [6] is described as follows: Plasma clearance after intravenous administration (1 mg/kg) in rat. Format: ADME, organism-based. As to conditions: read-out: Clp (converted). The gist of the method: as §1
Series [7] can be described thus: Terminal half life after intravenous administration (1 mg/kg) in rat. It is filed as ADME, organism-based. As to conditions: in vivo. In outline: as §1
Series [8] can be described thus: Oral Bioavailability after intravenous administration (1 mg/kg) in rat. It is filed as ADME, organism-based. Particulars: in vivo, 5 mg/kg, in the assay text read “oral administration (5 mg/kg)” for “intravenous administration (1 mg/kg)”. In outline:
as §1

Series [9] in a line: Maximum plasma concentration in Rat at a oral dose of 5 mg/kg. It is filed as ADME, organism-based. Details: dose 5 mg/kg, route oral. As to conditions: read-out: CPmax. In outline: as §1
The nature of series [10]: Terminal half life in Rat at a oral dose of 5 mg/kg. Details: dose 5 mg/kg, route oral. It is filed as ADME, organism-based. As to conditions: in vivo. In outline:
as §1

Series [11] can be described thus: Volume distribution after intravenous administration (1 mg/kg) in rat. It is filed as ADME, organism-based. As to conditions: in vivo, read-out: Vdss. The gist of the method:
as §1

Series [12] is described as follows: Area under curve in Rat at a oral dose of 5 mg/kg. It is filed as ADME, organism-based. Details: dose 5 mg/kg, route oral. Particulars: in vivo. The gist of the method: as §1
The nature of series [13]: T max in Rat at a oral dose of 5 mg/kg. Format: ADME, organism-based. Details: dose 5 mg/kg, route oral. Particulars: in vivo. In outline:
as §1

A short description of series [14]: Area under curve after intravenous administration (1 mg/kg) in rat. As to conditions: in vivo. It is filed as ADME, organism-based. In outline: as §1
In series [15] the target is T1, MAP kinase p38. Kind of series: Inhibitory activity against p38 kinase (40 ng/well) was determined in mouse. In outline: as §2

As usually defined, the bioavailability is dose-corrected exposure relative to a reference, in per cent. By EC50 is commonly meant the concentration giving half of the maximal effect. Read a low EC50 as a more potent agent. What is called inhibition is the share of the control response that was lost under treatment. Low readings indicate little suppression, high ones strong suppression. By IC50 is commonly meant the concentration that gives 50% inhibition. In general, half-life refers to how long it takes for the measured level to halve. Higher therefore signals slow decline. In general, AUC refers to concentration integrated over time. A lower AUC goes with less exposure. The Tmax is the time from dosing to the highest level.

Take `COc1cccc(Nc2nccc(-c3[nH]c([C@H]4OC[C@](C)(C(=O)N5CCOCC5)CO4)nc3-c3ccc(F)cc3)n2)c1`: the bioavailability in series [1] was determined as 6%. Moreover, it took 33 nM to reach a half-maximal effect in series [2] (EC50). Also, in series [3], the metabolised is 54.1%.
`C[C@]1(C(=O)N2CCOCC2)CO[C@H](c2nc(-c3ccc(F)cc3)c(-c3ccnc(NCc4cccs4)n3)[nH]2)OC1` gave an EC50 in [2] of 70 nM. For the same molecule, the metabolised in [3] turned out to be 92%.
In the case of `CNc1nccc(-c2[nH]c([C@H]3OC[C@](C)(C(=O)N4CCOCC4)CO3)nc2-c2ccc(F)cc2)n1`, the inhibition at 0.3 µM in [4] was 38%. The metabolised in [3] came out at 8.1%.
`C[C@]1(C(=O)N2CCOCC2)CO[C@H](c2nc(-c3ccc(F)cc3)c(-c3ccnc(NCc4ccc(F)cc4)n3)[nH]2)OC1`: the EC50 in [2] came to 62 nM. Moreover, the metabolised in series [3] came out at 44.6%.
As for `C[C@]1(C(=O)N2CCOCC2)CO[C@H](c2nc(-c3ccc(F)cc3)c(-c3ccnc(NCCC(=O)O)n3)[nH]2)OC1`, the inhibition at 0.3 µM in [4] was determined as 6%. For the same molecule, the metabolised in [3] turned out to be 3.5%.
`C[C@]1(C(=O)N2CCOCC2)CO[C@H](c2nc(-c3ccc(F)cc3)c(-c3ccnc(NCC(=O)O)n3)[nH]2)OC1` returned a concentration giving a half-maximal response (EC50) in series [2] of over 10000 nM.
In [2], `C[C@]1(C(=O)N2CCOCC2)CO[C@H](c2nc(-c3ccc(F)cc3)c(-c3ccnc(NCCO)n3)[nH]2)OC1` yielded an EC50 of 319 nM. For the same molecule, in series [3], the metabolised is 18%.
With `COCCCNc1nccc(-c2[nH]c([C@H]3OC[C@](C)(C(=O)N4CCOCC4)CO3)nc2-c2ccc(F)cc2)n1`, the bioavailability in series [1] is 15%. Besides, the 50% effective concentration (EC50) in [2] worked out at 54 nM. Also, the IC50 in [5] is 7 nM.
As to `C[C@]1(C(=O)N2CCOCC2)CO[C@H](c2nc(-c3ccc(F)cc3)c(-c3ccnc(NCC4CC4)n3)[nH]2)OC1`, the EC50 in series [2] was 69 nM. Moreover, the metabolised in series [3] turned out to be 87%.
With `CCCNc1nccc(-c2[nH]c([C@H]3OC[C@](C)(C(=O)N4CCOCC4)CO3)nc2-c2ccc(F)cc2)n1`, the EC50 in [2] is 124 nM.
The same measure, in the same setting: in the case of `C[C@]1(C(=O)N2CCOCC2)CO[C@H](c2nc(-c3ccc(F)cc3)c(-c3ccnc(Nc4ccncc4)n3)[nH]2)OC1` it was 41 nM.
For the molecule `C[C@]1(C(=O)N2CCOCC2)CO[C@H](c2nc(-c3ccc(F)cc3)c(-c3ccnc(NC4CC4)n3)[nH]2)OC1`, the bioavailability came out at 29% in series [1] and 48% in series [8]. Besides, the clearance in [6] is 30 mL/min/kg. For the same molecule, the figures for the half-life in [7] and in [10] were 1.2 h and 1.4 h, respectively. The Cmax in series [9] amounted to 620 ng/mL. In [2], the EC50 was 60 nM. In addition, in series [3], the metabolised came out at 43.6%. Also, the Vd in series [11] was determined as 1.2 L/kg. Moreover, in series [5], the IC50 is reported as 9 nM. Moreover, the AUC in [12] was 1390 ng·h/mL; in [14], 580 ng·h/mL. For the same molecule, the Tmax in [13] is 0.5 h.
The molecule `C[C@]1(C(=O)N2CCOCC2)CO[C@H](c2nc(-c3ccc(F)cc3)c(-c3ccnc(N4CCCCC4)n3)[nH]2)OC1` showed an inhibition at 0.3 µM in series [4] of 26%. In addition, the metabolised in series [3] was determined as 99%.
For `CN(C)CCCNc1nccc(-c2[nH]c([C@H]3OC[C@](C)(C(=O)N4CCOCC4)CO3)nc2-c2ccc(F)cc2)n1`, in that order: 27% and 18%.
With `COc1ccc(CNc2nccc(-c3[nH]c([C@H]4OC[C@](C)(C(=O)N5CCOCC5)CO4)nc3-c3ccc(F)cc3)n2)cc1`, the bioavailability in series [1] came to 1%. Moreover, the EC50 in series [2] turned out to be 49 nM. Further, the metabolised in series [3] came to 23.9%.
The molecule `CN(C)CCNc1nccc(-c2[nH]c([C@H]3OC[C@](C)(C(=O)N4CCOCC4)CO3)nc2-c2ccc(F)cc2)n1` gave an EC50 in [2] of 570 nM. Also, the metabolised in [3] amounted to 29%.
With `C[C@]1(C(=O)N2CCOCC2)CO[C@H](c2nc(-c3ccc(F)cc3)c(-c3ccnc(NCc4ccccc4)n3)[nH]2)OC1`, the bioavailability in series [1] amounted to 24%. In series [2], this molecule yielded an EC50 of 12 nM. Further, in [3], the metabolised stood at 68%. Also, in [5], the IC50 is 5 nM.
With `C[C@]1(C(=O)N2CCOCC2)CO[C@H](c2nc(-c3ccc(F)cc3)c(-c3ccnc(N)n3)[nH]2)OC1`, in [4], the inhibition at 0.3 µM came to 39%. The metabolised in series [3] was found to be 17.6%.
In [2], `C[C@@H](Nc1nccc(-c2[nH]c([C@H]3OC[C@](C)(C(=O)N4CCOCC4)CO3)nc2-c2ccc(F)cc2)n1)c1ccccc1` had an EC50 of 10 nM. The metabolised in series [3] was determined as 81%.
`C[C@]1(C(=O)N2CCOCC2)CO[C@H](c2nc(-c3ccc(F)cc3)c(-c3ccnc(Nc4cccnc4)n3)[nH]2)OC1` yielded an EC50 in [2] of 231 nM.
As to `C[C@]1(C(=O)N2CCOCC2)CO[C@H](c2nc(-c3ccc(F)cc3)c(-c3ccnc(NCCCO)n3)[nH]2)OC1`, the bioavailability in series [1] is 2%. Besides, the concentration for a half-maximal effect (EC50) in series [2] stood at 57 nM.
The molecule `C[C@]1(C(=O)N2CCOCC2)CO[C@H](c2nc(-c3ccc(F)cc3)c(-c3ccnc(NCc4ccccn4)n3)[nH]2)OC1` came in with a bioavailability in [1] of 25%. The molecule also returned an EC50 in series [2] of 45 nM. In [3], the metabolised came out at 25%.
In [1], `C[C@H](Nc1nccc(-c2[nH]c([C@H]3OC[C@](C)(C(=O)N4CCOCC4)CO3)nc2-c2ccc(F)cc2)n1)c1ccccc1` came in with a bioavailability of 10%. The EC50 in [2] came to 1.5 nM. In addition, the metabolised in series [3] was determined as 71%.
With `C=CCNc1nccc(-c2[nH]c([C@H]3OC[C@](C)(C(=O)N4CCOCC4)CO3)nc2-c2ccc(F)cc2)n1`, in [2], the EC50 came to 110 nM. In series [3], the metabolised was 89.1%.
Molecule `C[C@]1(C(=O)N2CCOCC2)CO[C@H](c2nc(-c3ccc(F)cc3)c(-c3ccnc(NCCC#N)n3)[nH]2)OC1` yielded an inhibition at 0.3 µM in series [4] of 28%.
`CN(C)c1nccc(-c2[nH]c([C@H]3OC[C@](C)(C(=O)N4CCOCC4)CO3)nc2-c2ccc(F)cc2)n1` registered an inhibition at 0.3 µM in series [4] of 8%. In addition, the metabolised in series [3] is 40.7%.
`C[C@]1(C(=O)N2CCOCC2)CO[C@H](c2nc(-c3ccc(F)cc3)c(-c3ccnc(Nc4ccccc4)n3)[nH]2)OC1` registered a bioavailability in [1] of 29%. Besides, in series [2], the midpoint of the response, the EC50, lay at 54 nM. Moreover, the metabolised in [3] is 51%. The IC50 in [15] came out at 16 nM.
In series [2], `C[C@]1(C(=O)N2CCOCC2)CO[C@H](c2nc(-c3ccc(F)cc3)c(-c3ccnc(NC4CCCCC4)n3)[nH]2)OC1` yielded an EC50 of 24 nM. Also, in series [3], the metabolised came to 98.6%.
